{
  "source": "ChEMBL document CHEMBL4304819",
  "about": "“Natural product pectolinarigenin exhibits potent anti-metastatic activity in colorectal carcinoma cells in vitro and in vivo” (2019)",
  "key": {"HCT-116 [1]": {"test_system": "HCT-116", "assay": "Induction of apoptosis in human HCT116 cells assessed as necrotic cells at 40 uM after 48 hrs by Annexin V-FITC/propidium iodide staining-based flow cytometric analysis (reference value: 8.24 %)", "format": "functional", "how_it_was_run": "(§1)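 Cells (1–2 × 10^5 per well) seeded in six-well plates 24 h, treated at 0–40 μM for 24 h or 48 h, harvested, washed twice in cold PBS, stained with Annexin V-FITC/PI and analysed by flow cytometry; early (Annexin V only) and late (Annexin V and PI) apoptotic fractions quantified; three experiments.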"}, "CT26 [2]": {"test_system": "CT26", "assay": "Antimetastatic activity against mouse CT26 cells allografted in Balb/c mouse assessed as inhibition of MMP -9 protein expression in tumour tissue at 25 to 50 mg/kg, ip administered daily for 14 days starting from 6 days post implantation by immunohistochemical analysis", "format": "functional, organism-based", "how_it_was_run": "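Female BALB/c mice (6–8 weeks) injected ip with 5 × 10^5 CT26 cells; from day 6, randomized (eight per group) to ip vehicle, 25 or 50 mg/kg once daily for 14 days. Abdominal circumference and body weight every 3 days; abdominal nodules counted by eye and weighed; spleens assessed; paraffin tumour sections immunostained (Ki-67, MMP-9, p-Stat3) with DAB detection.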"}, "CT26 [3]": {"test_system": "CT26", "assay": "(§2) Antimetastatic activity against mouse CT26 cells allografted in ip dosed Balb/c mouse assessed as decrease in CD11b-positive/Gr1-positive myeloid cells level in peripheral blood administered daily for 14 days starting from 6 days post implantation by flow cytometric analysis", "format": "functional, organism-based"}, "HCT-116 [4]": {"test_system": "HCT-116", "assay": "Antiproliferative activity against human HCT116 cells assessed as reduction in cell viability up to 40 uM by MTT assay", "format": "functional, cell-based", "settings": "TDE = time-dependent effect", "how_it_was_run": "(§3)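 Exponentially growing cells (2–6 × 10^3 per well) seeded in 96-well plates for 24 h, then exposed to 0, 2.5, 5, 10, 20, 40 µM for 24, 48 and 72 h. MTT (5 mg/mL stock) added 2–4 h at 37 °C; formazan dissolved in DMSO, absorbance at 570 nm. Three independent experiments.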"}, "CT26 [5]": {"test_system": "CT26", "assay": "Antiinvasive activity against mouse CT26 cells after 48 hrs by crystal violet staining based light microscopic analysis", "format": "functional, cell-based", "how_it_was_run": "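Transwell membrane upper surface coated with Matrigel diluted 1:5 in serum-free medium. 5 × 10^4 cells in serum-free medium in upper part, 10% FBS medium below, treated with various concentrations for 48 h. Non-invading cells removed; underside cells fixed in methanol, stained with 0.5% crystal violet, counted by light microscopy; expressed as % inhibition versus untreated.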"}, "CT26 [6]": {"test_system": "CT26", "assay": "as §2, with “in” for “in ip dosed”, “blood at 25 mg/kg, ip” for “blood”, “analysis (reference value: 33.2 %)” for “analysis”", "format": "functional", "parameters": "scale not given: the % may be the effect or the level left"}, "SW48": {"test_system": "SW48", "assay": "Antiproliferative activity against human SW48 cells assessed as reduction in cell viability up to 40 uM by MTT assay", "format": "functional, cell-based", "settings": "TDE = time-dependent effect", "how_it_was_run": "as §3"}, "HCT-116 [7]": {"test_system": "HCT-116", "assay": "Induction of apoptosis in human HCT116 cells assessed as viable cells at 10 uM after 48 hrs by Annexin V-FITC/propidium iodide staining-based flow cytometric analysis (reference value: 86.7 %)", "format": "functional", "settings": "HCT-116, 48 h, read-out: Activity", "how_it_was_run": "as §1"}, "HCT-116 [8]": {"test_system": "HCT-116", "assay": "Induction of apoptosis in human HCT116 cells assessed as early apoptotic cells at 20 uM after 48 hrs by Annexin V-FITC/propidium iodide staining-based flow cytometric analysis (reference value: 1.23 %)", "format": "functional", "how_it_was_run": "as §1"}, "HCT-116 [9]": {"test_system": "HCT-116", "assay": "Induction of apoptosis in human HCT116 cells assessed as decrease in Bcl-2 protein expression up to 40 uM after 48 hrs by Western blot analysis", "format": "functional, cell-based", "how_it_was_run": "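Cells treated 48 h at 0, 10, 20 and 40 μM, washed in cold PBS, lysed in RIPA; protein equalized by Lowry assay, resolved by SDS-PAGE, transferred to PVDF, blocked 1 h at 37 °C, primary antibody overnight at 4 °C, secondary 1 h, ECL detection, densitometry. β-actin loading control.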"}, "[10]": {"target": "Signal transducer and activator of transcription 3 (Homo sapiens) (UniProt P40763)", "sequence (P40763 whole entry)": "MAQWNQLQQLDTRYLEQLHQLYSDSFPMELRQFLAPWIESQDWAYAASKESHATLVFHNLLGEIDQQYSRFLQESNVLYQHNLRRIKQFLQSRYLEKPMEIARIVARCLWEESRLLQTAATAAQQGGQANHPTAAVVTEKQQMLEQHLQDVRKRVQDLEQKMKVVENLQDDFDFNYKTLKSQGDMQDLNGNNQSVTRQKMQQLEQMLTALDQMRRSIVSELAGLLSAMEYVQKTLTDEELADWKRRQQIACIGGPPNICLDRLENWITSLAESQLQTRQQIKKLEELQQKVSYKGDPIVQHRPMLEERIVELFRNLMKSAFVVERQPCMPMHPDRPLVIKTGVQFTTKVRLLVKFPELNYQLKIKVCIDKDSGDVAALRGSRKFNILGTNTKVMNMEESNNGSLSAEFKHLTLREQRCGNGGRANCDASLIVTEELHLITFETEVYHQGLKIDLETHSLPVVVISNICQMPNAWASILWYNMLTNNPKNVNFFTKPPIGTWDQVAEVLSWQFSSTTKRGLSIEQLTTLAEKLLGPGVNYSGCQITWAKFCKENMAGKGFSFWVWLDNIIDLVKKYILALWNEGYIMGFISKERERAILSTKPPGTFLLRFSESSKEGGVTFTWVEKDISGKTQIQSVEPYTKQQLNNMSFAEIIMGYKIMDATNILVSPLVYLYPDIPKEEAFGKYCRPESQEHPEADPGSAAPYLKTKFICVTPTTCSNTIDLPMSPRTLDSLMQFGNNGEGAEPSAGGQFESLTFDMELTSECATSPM", "assay": "Inhibition of STAT3 phosphorylation in human HCT116 cells after 48 hrs by Western blot analysis", "format": "cell-based", "how_it_was_run": "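HCT116 cells treated 48 h with PEC at 0, 10, 20 and 40 μM, lysed in RIPA. Equal protein by Lowry, SDS-PAGE, PVDF transfer. Block 1 h at 37 °C, anti-Stat3 and anti-p-Stat3 Tyr705 overnight at 4 °C, secondary 1 h, ECL. β-actin loading control; bands quantified by densitometry.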"}, "HCT-116 [11]": {"test_system": "HCT-116", "assay": "Induction of apoptosis in human HCT116 cells assessed as early apoptotic cells at 40 uM after 48 hrs by Annexin V-FITC/propidium iodide staining-based flow cytometric analysis (reference value: 1.23 %)", "format": "functional", "how_it_was_run": "as §1"}, "HCT-116 [12]": {"test_system": "HCT-116", "assay": "Induction of apoptosis in human HCT116 cells assessed as necrotic cells at 20 uM after 48 hrs by Annexin V-FITC/propidium iodide staining-based flow cytometric analysis (reference value: 8.24 %)", "format": "functional", "how_it_was_run": "as §1"}, "CT26 [13]": {"test_system": "CT26", "assay": "Induction of apoptosis in mouse CT26 cells assessed as early apoptotic cells at 10 uM after 48 hrs by Annexin V-FITC/propidium iodide staining-based flow cytometric analysis (reference value: 2.84 %)", "format": "functional", "how_it_was_run": "(§4)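 CT26 cells seeded at 1–2 × 10^5 per well in six-well plates for 24 h, then exposed to PEC (0–40 μM) for 24 or 48 h. Cells harvested, washed twice in cold PBS, stained with Annexin V-FITC/PI and read by flow cytometry. Early apoptotic = Annexin V+ only; late apoptotic = Annexin V+/PI+. Mean ± SD of three experiments.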"}, "CT26 [14]": {"test_system": "CT26", "assay": "Induction of apoptosis in mouse CT26 cells assessed as increase in Bax/Bcl2 protein ratio up to 40 uM after 48 hrs by Western blot analysis", "format": "functional, cell-based", "how_it_was_run": "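CT26 cells exposed 48 h to PEC at 0, 10, 20 and 40 μM, washed twice in cold PBS, lysed in RIPA. Protein measured by Lowry and equalized, run on SDS-PAGE, blotted to PVDF. Blocked 1 h at 37 °C, primary antibodies (Bax, Bcl-2, pro-caspase-3, cleaved caspase-3) overnight at 4 °C, secondary 1 h, ECL detection, densitometry.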"}, "CT26 [15]": {"test_system": "CT26", "assay": "Induction of apoptosis in mouse CT26 cells assessed as late apoptotic cells at 40 uM after 48 hrs by Annexin V-FITC/propidium iodide staining-based flow cytometric analysis (reference value: 6.49 %)", "format": "functional", "how_it_was_run": "as §4"}, "HCT-116 [16]": {"test_system": "HCT-116", "assay": "Induction of apoptosis in human HCT116 cells assessed as early apoptotic cells at 10 uM after 48 hrs by Annexin V-FITC/propidium iodide staining-based flow cytometric analysis (reference value: 1.23 %)", "format": "functional", "how_it_was_run": "as §1"}, "CT26 [17]": {"test_system": "CT26", "assay": "Induction of apoptosis in mouse CT26 cells assessed as necrotic cells at 40 uM after 48 hrs by Annexin V-FITC/propidium iodide staining-based flow cytometric analysis (reference value: 1.80 %)", "format": "functional", "how_it_was_run": "as §4"}, "CT26 [18]": {"test_system": "CT26", "assay": "Anticlonogenic activity against mouse CT26 cells assessed as reduction in colony formation up to 40 uM incubated for 24 hrs supplemented with fresh medium containing compound every 3 days for 12 days by crystal violet staining-based microscopic analysis", "format": "functional, cell-based", "how_it_was_run": "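Cells seeded at 400–800 per well in 6-well plates; after 24 h, treated with 0–40 μM in fresh medium (with or without compound) replaced every three days for 12 days. Colonies fixed in methanol, stained with 0.5% crystal violet for 15 min and counted by microscope; reported as surviving colonies, mean ± SD of three experiments.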"}},
  "note": "Active and inactive are the calls of the source. The rule behind the calls is not given here.",
  "data": [
    {"smiles": "COc1ccc(-c2cc(=O)c3c(O)c(OC)c(O)cc3o2)cc1", "note": "[PECTOLINARIGENIN]", "values": [
      {"measurement": "Activity", "setting": "HCT-116 [1]", "value": 7.17, "unit": "%"},
      {"measurement": "inhibition", "setting": "CT26 [2]", "value": "Active"},
      {"measurement": "Activity", "setting": "CT26 [3]", "value": "Dose-dependent effect"},
      {"measurement": "inhibition", "setting": "HCT-116 [4]", "value": "Tde"},
      {"measurement": "inhibition", "setting": "CT26 [5]", "value": "Dose-dependent effect"},
      {"measurement": "Activity", "setting": "CT26 [6]", "value": 26.7, "unit": "%"},
      {"measurement": "inhibition", "setting": "SW48", "value": "Tde"},
      {"measurement": "viability at 10 µM", "setting": "HCT-116 [7]", "value": 85.1, "unit": "%"},
      {"measurement": "Activity", "setting": "HCT-116 [8]", "value": 8.86, "unit": "%"},
      {"measurement": "Activity", "setting": "HCT-116 [9]", "value": "Active"},
      {"measurement": "inhibition", "setting": "[10]", "value": "Dose-dependent effect"},
      {"measurement": "Activity", "setting": "HCT-116 [11]", "value": 9.42, "unit": "%"},
      {"measurement": "Activity", "setting": "HCT-116 [12]", "value": 4.55, "unit": "%"},
      {"measurement": "Activity", "setting": "CT26 [13]", "value": 3.57, "unit": "%"},
      {"measurement": "Activity", "setting": "CT26 [14]", "value": "Active"},
      {"measurement": "Activity", "setting": "CT26 [15]", "value": 13.4, "unit": "%"},
      {"measurement": "Activity", "setting": "HCT-116 [16]", "value": 5.08, "unit": "%"},
      {"measurement": "Activity", "setting": "CT26 [17]", "value": 3.09, "unit": "%"},
      {"measurement": "inhibition", "setting": "CT26 [18]", "value": "Active"}
    ]}
  ]
}
